Bioassay records deposited in PubChem by several laboratories.
Rows were chosen to be rich in hits. Some 12% of all compounds tested hit in one or more screens of this group.
Wee1 stabilizer: human Wee1 degradation inhibition, primary screen | 1.2% of 220,000 active | AID 1321 | P30291 | HeLa Luc-Wee1K328M stability, luciferase luminescence; 100% = proteasome inhibitor MG132 effect | reporter increase, % at 5 µM;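 active = activation above the mean of all tested compounds plus 3 SD, set per screening run, cut at about 8.8% in these data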;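 also: cells exposed to compound for 20 h before luminescence read; 0% = DMSO alone and 100% = MG132 at 30 µM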
Arbovirus anti: blocks arbovirus infection | arbovirus infection cell-based antiviral screen | inhibition, % at 10 µM | 0.37% of 200,000 active | AID 1251; in the data active = inhibition above about 30%
PKD1 inh: inhibitors of human PKD1 kinase. PKD1 kinase fluorescence polarization assay. inhibition, % (no concentration beside the values). Q15139. 0.056% of 200,000 active
CHOP inhibitor: CHOP inhibition in unfolded protein response | CHO-K1 CHOP-promoter luciferase, tunicamycin-induced, 15-18 h | inhibition, % at 10 µM | 3.8% of 220,000 active | AID 2732;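 active = compounds that reduced the stress-induced luciferase reporter signal by more than about 70% of percent inhibition, limit read from the data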;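 also: 0% = tunicamycin plus vehicle and 100% = wells without tunicamycin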
Rad51 HR inh: Rad51 (human) homologous recombination inhibition | inhibition, % at 10 µM | Q06609 | AID 1385 | 0.085% of 200,000 active | hRad51 DNA strand exchange, fluorescence dequenching;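 active = inhibition above 40% at the single screening dose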;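 also: 0% = DMSO control wells and 100% = blanks with heterologous ssDNA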
Target sequence (Q06609 whole entry, looked up): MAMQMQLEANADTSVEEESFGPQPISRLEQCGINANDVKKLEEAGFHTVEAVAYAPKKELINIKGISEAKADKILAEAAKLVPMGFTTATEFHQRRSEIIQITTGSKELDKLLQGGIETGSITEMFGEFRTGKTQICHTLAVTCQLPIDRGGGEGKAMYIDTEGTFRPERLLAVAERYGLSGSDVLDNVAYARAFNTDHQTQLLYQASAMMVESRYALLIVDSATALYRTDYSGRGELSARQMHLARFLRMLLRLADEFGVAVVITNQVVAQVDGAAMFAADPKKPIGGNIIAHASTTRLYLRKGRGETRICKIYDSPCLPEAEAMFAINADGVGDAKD
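System: hRad51 filaments on single-stranded DNA; reagent: Fluorescein- and BHQ1-tagged 47-mer duplex; compound dosing: one concentration, 10 µM final; timing: filaments 15 min 37 °C, then compound 30 min; measured by: fluorescein emission 520 nm, excitation 485 nm; benchmarks: per-plate controls and blanks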
Lmaj promast: inhibitors of Leishmania major promastigote growth. 9% of 200,000 active. Leishmania major promastigotes, resazurin fluorescence viability. inhibition, % at 10 µM;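 also: promastigotes grown with compound for 44 hours at 28 °C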
Starred values were filed as active, the others as inactive; / = no result given. Rule as the data show it, unless noted: active = inhibition above about 50%; inactive = the rest.

SMILES | Wee1 stabilizer | Arbovirus anti | PKD1 inh | CHOP inhibitor | Rad51 HR inh | Lmaj promast
CC(C(=O)c1ccc(-c2ccccc2)cc1)[n+]1ccccc1 (configuration not stated) | -1 | 9 | -1 | -23 | 0 | 34
O=C(N/N=C/c1cccc([N+](=O)[O-])c1)C1CC(=O)N(c2ccc(Cl)cc2)C1 (configuration not stated) | -1 | 8 | -7 | 42 | 1 | 95*
CCc1ccc(CCC(=O)Nc2sc(C)c(C)c2C(=O)OC)o1 | -2 | 9 | -3 | 83* | 1 | 8
CC(=O)NO | / | / | / | / | 2 | /
COc1cc(C(=O)NCc2ccc(-c3nc4ccccc4o3)cc2)cc(OC)c1OC | 2 | -8 | -6 | 71* | 7 | -2
CCOC(=O)C1(Cc2ccccc2)CCCN(C2CCN(C(C)=O)CC2)C1 (configuration not stated) | -1 | -2 | -1 | 2 | -17 | 79*
COc1ccc(OC)c(S(=O)(=O)Nc2cc(OC)c(Cl)cc2OC)c1 | 0 | -9 | -1 | 43 | 5 | 62*
Cc1ccc(NC(=O)c2cccc(OCc3c(C)noc3C)c2)cc1S(=O)(=O)Nc1ccccc1Cl | -2 | 3 | -1 | 31 | 2 | 83*
Cc1ccc(C)c(NC(=O)Cn2nc([N+](=O)[O-])c(Br)c2C)c1 | -1 | -5 | -10 | -6 | -7 | 73*
Oc1ccccc1/C=N/Nc1nccnc1Cl | 1 | -19 | 9 | 65 | 4 | 98*
Cc1ccc(N/C(N)=N/c2nc(CSc3nnc(N)s3)cc(=O)[nH]2)cc1 | -3 | / | / | 6 | 12 | /
CCc1cccc(C)c1NC(=O)c1ccc(CN2CCc3ccccc3C2)cc1 | -3 | -4 | -11 | 28 | -5 | 66*
O=C(NCc1ccco1)c1cccc(C(F)(F)F)c1 | 4 | -4 | 3 | -10 | 2 | -2
CCOC(=O)Cc1nnc(NC(=O)c2ccccc2OC)s1 | 0 | 7 | -15 | 36 | / | 6
Cn1c(=O)c2c(ncn2Cc2ccccc2)n(C)c1=O | -1 | 3 | -2 | 14 | -2 | 4
COc1ccc(/C(N)=N/OC(=O)/C=C/c2ccccc2)cc1 | -1 | 4 | -1 | 24 | 14 | 7
Cc1ccc(S(=O)(=O)Oc2ccc(C3C4=C(CCCC4=O)N(CCC(=O)O)C4=C3C(=O)CCC4)cc2Cl)cc1 | 0 | 13 | 13 | 15 | 8 | -9
CCn1c(=O)c(C(=O)CN2c3ccccc3CC2C)c(N)n(Cc2ccccc2)c1=O (configuration not stated) | 0 | -9 | -1 | 87* | -10 | 16
CCOC(=O)C1(Cc2ccccc2Cl)CCN(S(=O)(=O)N(C)C)CC1 | -1 | 3 | 1 | 20 | 6 | 15
CCCCN(CCCC)S(=O)(=O)c1ccc(OC)c2ncccc12 | -3 | 3 | -1 | 15 | 2 | 75*
N#Cc1c2n(c3c(=O)[nH]cnc13)CCCC2 | 4 | 1 | -6 | 14 | 1 | -8
COc1ccc(OC)c(NC(=O)CN(c2ccc(C(C)C)cc2)S(=O)(=O)c2c(C)noc2C)c1 | -3 | 20 | 4 | 55 | -1 | 52*
C=CCOC(=O)C1=C(C)NC(SC)=C(C#N)C1c1ccc(OCC)cc1 (configuration not stated) | -1 | 0 | -4 | 95* | -4 | 38
CN(C)S(=O)(=O)c1cccc(NC(=O)c2n[nH]c(=O)c3ccccc23)c1 | -1 | 2 | -6 | 12 | 3 | -1
CCc1cc2cc(C)c(C)cc2nc1SCC(=O)Nc1cc(C)on1 | 2 | -17 | -7 | 89* | / | -8
COC(=O)C1=C(C)N(c2ccc(C)c(C)c2)/C(=C/c2ccco2)C1=O | 0 | -2 | -2 | 0 | -74 | 61*
COc1ccc(Cn2c(C)c(C)c(C#N)c2NC(=O)Nc2ccccc2)cc1 | -1 | 7 | 5 | -19 | / | 23
COc1ccc(-c2c(-c3ccc(OCC(=O)NN)cc3O)n[nH]c2C)cc1 | -2 | / | / | 14 | 9 | /
